Test: Toxicity liver stage against HepG2, at 10uM
Assay type: cell-based
Design: test concentration 10 uM, cell line HepG2-A16-CD81EGFP
Settings: human, HepG2-A16-CD81EGFP cells; read-out: INHIBITION
Summary of the method: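 Uninfected HepG2-A16-CD81EGFP cells, 3 × 10^3 per well, 1536-well, plated on prespotted compound at 10 μM final, parasite-free screening media added to match infected plates; puromycin 10 μM positive, DMSO 0.5% negative; run in parallel with 48 h PbLuc assay at 37 °C, 5% CO2; viability by CellTiter-Glo luminescence, normalized to controls.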

Row | SMILES | cytotoxicity at 10 µM
1 | NC(CC1CCCCC1)c1ccccc1 (stereo not given) | -4.8%
2 | O=C(NC[C@H]1OC[C@@H](NC2COC2)[C@@H]1O)c1ccccc1 | -1.05%
3 | Cc1ccc2c(c1)nc1n2[C@@H](CNC(=O)c2cccnc2)COC1 | 5.29%
4 | Cc1ccc(CN2CC[C@H](c3nnc(COc4ccc(F)cc4)o3)C2)o1 | 5.2%
5 | CCCC(=O)n1ccn(S(=O)(=O)c2ccc(C)cc2)c1=O | 8.08%
6 | COc1ccc(C2CCCCCN2Cc2cn(C)nc2C)cc1 (stereo not given) | -4.96%
7 | COc1ccc2c(c1)OC1(CCN(Cc3ccccc3C)CC1)CC2=O | 6.52%
8 | CN1C(=O)C2(CC(=O)Nc3c2cnn3C(C)(C)C)c2c(Cl)cccc21 (stereo not given) | 3.41%
9 | Cn1c(CN2CCOCC2)cc(=O)c(O)c1CN1CCOCC1 | -5.61%
10 | O=C(CN1C(=O)CCC1=O)NCC1(O)CCc2ccccc21 (stereo not given) | -15.7%
11 | CC(C)Nc1nc2c(c(NC3CC3)n1)CN(C(=O)c1ccncc1)CC2 | -2.29%
12 | CS(=O)(=O)N1C[C@H]2CCC[C@@]2(COCC2CCOCC2)C1 | -0.173%
13 | O=C(c1nc2c(s1)CCCN2C(=O)C1CC1)N1CCCC1 | 7.02%
14 | CS(=O)(=O)N1CCOC2(CCN(c3nccs3)CC2)c2ccccc21 | 1.18%
15 | COCCNC(=O)C1CN(Cc2ccsc2)Cc2ccnn2C1 (stereo not given) | -6.07%
16 | CNC(=O)[C@@]12CCC3(CCN(S(=O)(=O)C4CC4)CC3)[C@@H]1CN(C(C)=O)C2 | -0.201%
17 | O=C(Cc1ccsc1)N1CCn2cc(Cn3cncn3)nc2C1 | -142%
18 | CC(=O)c1c(O)n(C)c2ccc(F)cc12 | 6.76%
19 | COc1cccc(C2CC(=O)Nc3nc(N)sc32)c1OC (stereo not given) | 3.74%
20 | Cc1csc([C@@H]2C[C@@H]3CCN(C(=O)c4cc(C)on4)C[C@H]3O2)n1 | 4.88%
21 | O=C(c1ccsc1)N1CC(C(=O)N2CCOCC2)C2(CCOCC2)C1 (stereo not given) | -1.1%
22 | CCN(CC)c1nc(Nc2cccc(C(=O)O)c2)nc2ccccc12 | 12%

Row | SMILES | cytotoxicity at 10 µM
23 | CN1CCN(C(=O)c2[nH]nnc2Nc2ccccc2F)CC1 | 1.36%
24 | COCCC(=O)NCc1ccc(-c2ccccc2C(=O)O)cn1 | 1.92%
25 | Fc1cccc(CN2CCC[C@H](Cn3nnc(-c4ccccn4)n3)C2)c1 | 3.44%
26 | CO[C@@H]1CC[C@@H](NC(=O)CCc2ccc(Cl)cc2)[C@H]1O | 3.84%
27 | Cc1ncoc1C(=O)N1CCCC(c2ccc3c(N)nn(C)c3n2)C1 (stereo not given) | 2.76%
28 | CC(C)c1cc(C(=O)NCCc2nc(-c3ccncc3)n[nH]2)[nH]n1 | -0.01%
29 | Cc1cc(N(C)Cc2ncc(-c3ccccc3C(=O)O)s2)ncn1 | -0.241%
30 | Cc1cc(C(F)F)nn1C(C)C(=O)NCc1nccn1C (stereo not given) | 4.86%
31 | CC(C)C(=O)N1CCCC([C@@H]2C[C@H](C(F)F)n3ncnc3N2)C1 (stereo not given in full) | -3.41%
32 | CO[C@H]1CCN(C(=O)c2ccc3[nH]nnc3c2)C[C@@]12CCCO2 | -5.38%
33 | Nc1no[n+]([O-])c1C(=O)NCc1ccco1 | 2.94%
34 | Cc1cncc(C(=O)N[C@@H]2CC[C@@H](N3CCOCC3)[C@@H]2O)c1 | 0.331%
35 | CNC(=O)c1cccc(C2CNCCN2C(=O)C2CCNCC2)c1 (stereo not given) | -2.39%
36 | O=C(c1ccc(Cl)cc1)N1CCC(N2CCNC2=O)CC1 | 12.6%
37 | Cc1c(CNC2CCN(c3ccccc3OC(F)F)C2)cnn1C (stereo not given) | -1.77%
38 | CC(C)(NC(=O)NCc1cccc(Br)c1)C(=O)O | 9.13%
39 | CCc1nc(Cn2cncc(Br)c2=O)no1 | -11.8%
40 | CC1CN(C(=O)c2ccc(C(N)=O)cc2)c2ccc(F)cc2O1 (stereo not given) | 8.07%
41 | Cc1noc(C)c1NC(=O)CCn1cc(Br)ccc1=O | 7.07%
42 | COc1ccc(Br)cc1S(=O)(=O)N(C)Cc1ccc(N(C)C)cc1 | -7.59%
43 | CC(Cn1ccnc1)NC(=O)NCCN1CCCCCC1=O (stereo not given) | -1.26%
44 | CCN(C)C(=O)NCC1(CN2CCOCC2)CCCCC1 | -5.18%

Row | SMILES | cytotoxicity at 10 µM
45 | Cc1cnn(CC(=O)N(CC2CN(C)CCO2)c2nccs2)c1 (stereo not given) | 1.79%
46 | CC(=O)c1cccc(OCCCC(=O)N(C)Cc2cscn2)c1 | 0.175%
47 | COc1cc(C(=O)NS(=O)(=O)c2cncc(Br)c2)cc(Cl)c1OC | -2.21%
48 | CCS(=O)(=O)c1ccccc1C(=O)NCC1Cc2ccccc2O1 (stereo not given) | -0.561%
49 | CC(C)c1cc(NC(=O)CN2CCCC(Cn3cncn3)C2)on1 (stereo not given) | 14%
50 | Cc1cnc(C(C)(C)NC(=O)NCc2ccc(C#N)cc2F)s1 | 15.1%
51 | CC(C)N(C)Cc1ccccc1CNc1ccc2nncn2n1 | 0.425%
52 | Cc1ccc(CNC(=O)CN2CCN(CCO)CC2)s1 | 9.03%
53 | CSCc1cc(F)ccc1CNCc1cccc(O)c1 | -3.58%
54 | Cn1cnnc1C1CCCN(C(=O)c2cc(C3CC3)on2)C1 (stereo not given) | 5.14%
55 | Cc1nn(C)c(N(C)C)c1CNC1CCCCNC1=O (stereo not given) | 7.76%
56 | O=C(Nc1ccccc1Cn1cccn1)N1CCC(N2CCCC2)C1 (stereo not given) | 2.06%
57 | CCN(CC)C(=O)C1CCN(c2ccc(Cl)cc2C#N)CC1 | 12.2%
58 | CC(=O)c1ccc(-n2c(C)cn(CCC#N)c2=O)cc1 | 19.3%
59 | CC(C)OCCCNC(=O)CSc1nnc(OC(C)C)s1 | -5.89%
60 | CSC(C)(C)CNC(=O)NCC[S+]([O-])c1ccccc1F (stereo not given) | -11.6%
61 | Cc1ncoc1C(=O)N1CCn2c(COc3cccnc3)cnc2C1C (stereo not given) | -8.93%
62 | Cn1cc(-c2nnn3c2COC(CNCC2CCOCC2)C3)cn1 (stereo not given) | 0.171%
63 | CCCN(C)c1ncc2c(n1)N(C)CCN(CC1CC1)C2=O | -5.69%
64 | Cc1cc(CN2CCC=C(CN(C)C(=O)c3ccco3)C2)no1 | 6.65%
65 | CCC(C)N(Cc1ccc(C)cc1)Cc1c[nH]c(C)n1 (stereo not given) | 7.87%
66 | O=C(O)C1(Cc2ccccc2Cl)CCN(c2ncccn2)CC1 | 7.04%

Row | SMILES | cytotoxicity at 10 µM
67 | CC(=O)Nc1ccc(Cl)c(C(=O)N(C)Cc2nc(C)c[nH]2)c1 | 1.37%
68 | CCn1c(CN(C)C)nnc1C1CCN(Cc2ccc(Cl)c(F)c2)CC1 | 3.73%
69 | Cc1ccn(CCNc2ncnc3c2CCN(S(C)(=O)=O)CC3)n1 | -3.03%
70 | c1cc(-c2cnccn2)cc(-c2ccn(CCN3CCCCC3)n2)c1 | -4.54%
71 | Cn1nc(C2CC2)c2c1NC(=O)CC2c1ccc(CN2CCCCC2)s1 (stereo not given) | -6.37%
72 | Cn1c(CO)nnc1CC1CCN(Cc2ccc(C#N)cc2)CC1 | 4.98%
73 | OC1CCCOC12CCN(c1ncccn1)CC2 (stereo not given) | 3.73%
74 | O=C1CCCN1Cc1nc(-c2ccsc2)no1 | -5.41%
75 | CC(C)=CCN1CCc2onc(-c3ccc(F)c(F)c3)c2C1 | 5.67%
76 | CN1CCN(C2CCOCC2)CC12CCC(=O)N(CC1CC1)CC2 (stereo not given) | -1.93%
77 | O=C(Cc1ccc(F)cc1Cl)N1C[C@@H](CN2CCC(O)CC2)[C@@H](CO)C1 | 9.32%
78 | Cc1ccc(CN2CCN(Cc3ccc4nonc4c3)CC2=O)cc1 | -1.9%
79 | COc1cc(C)ccc1OCc1nc(C(=O)N2CCC(C)CC2)co1 | -45%
80 | O=C(Cc1ccccn1)N1CCc2nc(-c3cnccn3)nc(O)c2C1 | 2.83%
81 | CCc1c(C(=O)N2CCCC(N(C)C)C2)cnn1C(C)(C)C (stereo not given) | -0.088%
82 | CCOCCCn1c(NC(=O)c2cc(C)no2)nc2ccccc21 | -5.69%
83 | CS(=O)(=O)NC1CCN(C(=O)NCCc2ccccn2)CC1 | -14.4%
84 | Cc1nc(C2CCCN2Cc2ccn(C)c(=O)c2)no1 (stereo not given) | -12.9%
85 | CCCNC(=O)NC(=O)CN1CCN(Cc2nccn2CC)CC1 | -14.3%
86 | COc1ccc(-c2nnc(CNCCn3cc(C)cn3)o2)cc1 | 1.32%
87 | Cc1cc(C)n(CC2CN(Cc3noc(C)n3)CCO2)n1 (stereo not given) | 0.305%
88 | CCCS(=O)(=O)NC1CCN(c2nnc(C)c(C)c2C#N)CC1 | 3.28%

Row | SMILES | cytotoxicity at 10 µM
89 | CCn1cc(NC(=O)C2CCN(CCOC(C)C)CC2)cn1 | -5.4%
90 | CN(C)CC1CN(c2ccc(C#N)cn2)CCO1 (stereo not given) | -4.67%
91 | COCCc1noc(CN2CCCCC2Cn2cc(C)cn2)n1 (stereo not given) | -8.54%
92 | Cc1nn(C)c(C)c1C1CCCN1Cc1cccc(C(N)=O)c1 (stereo not given) | -10.2%
93 | CC(O)CN1CCN(C(=O)c2cccn2Cc2ccncc2)CC1 (stereo not given) | -10.9%
94 | O=C(NCCc1cccc(F)c1)NCC(O)c1cccc(F)c1 (stereo not given) | -13.1%
95 | COc1ccc(CCC(=O)Nc2cccnc2N2CCCC2)cc1Br | 1.06%
96 | FC(F)CNc1cnc(C2CCCN2)cn1 (stereo not given) | 0.865%
97 | COc1cc(C(C)=O)ccc1OCCNCc1ccco1 | -5.05%
98 | CN1CCO[C@H]2CN(S(=O)(=O)c3ccc(C#N)cc3)C[C@H]21 | 7.25%
99 | O=c1ccc2c(n1CC1CCOCC1)CCN(Cc1ccoc1)CC2 | -128%
100 | Cc1ccccc1N1CC2(CCCCN2CC2CC2)CC1=O (stereo not given) | 10.4%
101 | CN1C[C@@H]2CN(C(=O)NCc3ccccc3)CCC[C@]2(C(=O)O)C1 | 9.55%
102 | O=C([C@H]1COC[C@H]2CN(C3CCCC3)C[C@H]21)N1CCCCO1 | -9.47%
103 | O=C1CC2(CCN(Cc3cccnc3)C2)CN1c1cncnc1 (stereo not given) | -65.7%
104 | CN(C)[C@@H]1CN(C(=O)Cc2ccc(F)cc2)[C@@H]2CCCO[C@H]12 | 3.88%
105 | Cc1ccc(C(=O)N2CCn3cc(CN(C)Cc4ccco4)nc3C2)o1 | 12.4%
106 | Cn1cc(C(=O)N2CC[C@@H]3[C@@H]2CCN3Cc2ccccc2)cn1 | -69.8%
107 | Cc1cccc(CN2CC3(CCN(C4CCOC4)CC3)OCC2=O)n1 (stereo not given) | -2.92%
108 | CN1CC(=O)N(c2cccc(F)c2)CC12CCN(S(=O)(=O)C1CC1)C2 (stereo not given) | -71.8%
109 | CC(C)NC(=O)[C@H]1C[C@H]2CN(C(=O)NCCc3ccccc3)C[C@@H]1O2 | 1.25%
110 | CS(=O)(=O)CCC(=O)N1C[C@H]2CC[C@@H](C1)N(Cc1ccccn1)C2=O | 7.23%
